# HIV Env fusion: inhibitors of HIV-1 Env-driven cell-cell fusion, primary screen, HeLa-JRFL effector, CEM21 target cells, luciferase | actives 1.1% (n = 360,000) | AID 651610, 2012 | inhibition, % at 12.3 µM;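 active means mean replicate inhibition score of at least 50 and every replicate individually at or above 50; inconclusive means only one of the two criteria met; inactive means mean below 50 and not all replicates reaching 50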;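 further: 0% = plate neutral controls and 100% = maraviroc near 300 nM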
# FN deposition inh: inhibitors of fibronectin matrix deposition, primary screen, AH1F cells, Alexa488-fibronectin fluorescence, plate reader; AH1F fibroblasts, overnight; inhibition, % at 12.6 µM; actives 0.086% (n = 350,000); AID 743247, 2014;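 active means mean inhibition across replicates of 30% or more, regardless of how many single replicates reach that level; inconclusive means mean under 30% yet at least half of replicates reach 30%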;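 further: positive control wells lacked labelled fibronectin entirely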
#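 Material – AH1F fibroblast monolayer, labelled fibronectin deposition · Reagent – labelled fibronectin 24 nM · Timing – 1 h adhesion, overnight exposure · Measured by – fluorescence at 485 nm excitation, 525 nm emission · Read-out – inhibition of fibronectin deposition signal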
# rRNA inh HTS: reduced GFP signal of wild-type E. coli, primary screen, bacterial rRNA inhibitor project, GFP/RFP fluorescence, OD600, single point | E. coli WT GFP vs humanized-ribosome RFP mutants, 24 h; active compounds read low; DMSO median 0, no signal -100 | GFP signal change (wild-type ribosome), % (no concentration beside the values) | actives 1.6% (n = 350,000) | AID 720706, 2013;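 active means significant combined selectivity score with lowered wild-type GFP, culture density cut under 30%, mutant RFP and density less affected; inactive means any of these conditions unmet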
# PGC1a acetyl inh: inhibitors of PGC1a acetylation signal, primary screen, cell-based, U2OS, AlphaScreen, inhibitor mode. AlphaScreen anti-acetyl-lysine; with virally co-expressed GCN5 acetyltransferase. inhibition, % at 15.6 µM. actives 0.17% (n = 350,000). AID 651687, 2012;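 active means every replicate shows inhibition of at least 40%; inconclusive means mean inhibition at least 40% but some replicate below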;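 further: 0% = neutral control wells and 100% = positive control wells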
# PglD inh: C. jejuni PglD acetyltransferase inhibitors, primary screen, biochemical, DTNB colorimetric, single point | AID 602405, 2012 | UDP-N-acetylbacillosamine N-acetyltransferase PglD (Campylobacter jejuni) | purified PglD enzyme, DTNB colorimetric CoA detection | actives 0.098% (n = 360,000) | inhibition, % at 12.5 µM; in the data active means inhibition above about 16%, passing the limit was not always enough; inconclusive means no clear call, values can overlap the other calls
# DENV2 CPE: inhibitors of DENV2 cytopathic effect, primary screen, cell-based, plate reader, single concentration. DENV2-infected cells, cytopathic effect rescue. CPE inhibition, % at 9.99 µM. actives 1.7% (n = 350,000). AID 651640, 2012; in the data active means CPE inhibition above about 20%, passing the limit was not always enough; inconclusive means no clear call, values can overlap the other calls; tested in BHK-21 cells;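 further: 0% = median of neutral control wells and 100% = median of positive control wells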
# The depositor's hits bear a star; ? = inconclusive; / = no result given; [ ] = dose if it differs, or a comment. The list is not random: actives were taken first. Their share in the collection is about 3.5%.
SMILES,HIV Env fusion,FN deposition inh,rRNA inh HTS,PGC1a acetyl inh,PglD inh,DENV2 CPE
CN(C)c1ccc(-[n+]2c(-c3ccccc3)cc(-c3ccccc3)cc2-c2ccccc2)cc1,94*,4,-59,-46,/,/
COc1cc2c3c(c1OC)-c1cc(O)ccc1CC3NCC2 (stereo not drawn),/,/,/,4,-1,/
N#Cc1cccc(-c2ccc([C@@H]3[C@H](CO)N4CCCCN(C(=O)Cc5ccccc5)C[C@@H]34)cc2)c1,/,/,2,12,0,8
Cc1ccccc1S(=O)(=O)N1[C@@H]2Cn3c(ccc(-c4cccnc4)c3=O)[C@H]1[C@@H](C(=O)O)[C@@H]2CO,/,/,3,/,-1,1
O=C(O)[C@@H]1[C@@H](CO)[C@@H]2Cn3c(ccc(-c4ccncc4)c3=O)[C@H]1N2C(=O)C1CCC1,/,/,-1,/,3,1
COc1ccc(OC(=O)N(C)C[C@H]2OCc3ccccc3-c3c(n(C)c4ccccc34)C(=O)N([C@H](C)CO)C[C@@H]2C)cc1,/,-2,0,-4,/,1
c1ccc(-c2cc(-c3ccccc3)[n+](-c3ccccc3)c(-c3ccccc3)c2)cc1,80*,3,-54,-2,-2,8
N#Cc1cccc(-c2ccc([C@@H]3[C@H]4CN(C(=O)Cc5ccncc5)CCCCN4[C@H]3CO)cc2)c1,/,/,-3,1,3,9
BrCC1C[n+]2c(SCc3ccccc3)nc3sc4c(c3c2O1)CCCC4 (stereo not drawn),10,-4,-25,2,-7,0
O=C(Cc1ccccn1)N1CCCCN2[C@H](C1)[C@@H](c1ccc(-c3ccccc3)cc1)[C@@H]2CO,/,/,-1,9,1,21*
CN(C)CC#Cc1ccc([C@H]2[C@@H](CO)N3CCCCN(C(=O)Cc4ccccn4)C[C@H]23)cc1,/,-5,3,-2,1,30*
O=[N+]([O-])c1ccc(N2CCCCC2)c2ncccc12,-23,-10,-43*,-3,-6,4
C=CC1CN2CCC1C[C@@H]2CO (stereo partly drawn),1[16.7 µM],/,/,20,/,20*
O=C(Cc1cccnc1)N1CCCCN2[C@H](CO)[C@@H](c3ccc(C#CC4(O)CCCC4)cc3)[C@H]2C1,/,/,2,24,-6,-6
CCCC#Cc1ccc([C@@H]2[C@@H](CO)N3CCCCN(C(=O)Cc4ccccn4)C[C@H]23)cc1,/,/,3,6,-2,2
O=C(Cc1cccnc1)N1CCCCN2[C@H](C1)[C@H](c1ccc(C#CC3(O)CCCC3)cc1)[C@@H]2CO,/,/,5,5,2,25*
CCN(CCNc1ccc([N+](=O)[O-])c2cccnc12)S(=O)(=O)c1ccc(Cl)cc1,81*,0,/,0,4,/
O=C(Cc1ccccc1)N1CCCCN2[C@@H](CO)[C@H](c3ccc(C#Cc4ccccc4)cc3)[C@@H]2C1,/,-7,-55,-11,6,9
COC(=O)[C@@H]1[C@@H](CO)[C@@H]2Cn3c(ccc(C4=CCCCC4)c3=O)[C@H]1N2Cc1cccnc1,/,/,2,-6,2,13
C/C=C/c1ccc([C@@H]2[C@H]3CN(C(=O)Cc4ccncc4)CCCCN3[C@H]2CO)cc1,/,/,7,1,-1,82*
COc1ccc(-c2ccc([C@@H]3[C@@H](CO)N4CCCCN(C(=O)Cc5ccncc5)C[C@@H]34)cc2)cc1,/,/,5,18,0,-9
N#Cc1cccc(-c2ccc([C@@H]3[C@@H](CO)N4CCCCN(C(=O)Cc5cccnc5)C[C@@H]34)cc2)c1,/,/,-8,10,2,2
O=c1c2ccccc2nc(/C=C/c2ccc(O)cc2)n1-c1ccccc1O,20,1,-27*,1,-1,0
O=c1c2ccccc2nc(/C=C/c2ccccc2)n1-c1ccccc1O,20,/,-26,-36,2,-5
Nc1c2c(nc3sc4c(c13)CCCCC4)CCCC2,-6,/,-23*,-8,16,0
SMILES,HIV Env fusion,FN deposition inh,rRNA inh HTS,PGC1a acetyl inh,PglD inh,DENV2 CPE
COC(=O)[C@@H]1[C@@H](CO)[C@@H]2Cn3c(cccc3=O)[C@H]1N2C(=O)C1CCC1,/,/,/,/,-3,2
O=C1NC2C(=CC(O)C(O)C2O)c2cc3c(c(O)c21)OCO3 (stereo not drawn),64*,21,4,63*,/,88*
COC(=O)[C@H]1[C@H](CO)[C@H]2Cn3c(ccc(C4=CCCCC4)c3=O)[C@@H]1N2Cc1ccccc1OC,/,/,-6,/,/,-6
CCCC#Cc1ccc([C@H]2[C@H]3CN(C(=O)Cc4ccccn4)CCCCN3[C@H]2CO)cc1,/,/,-1,-5,1,21*
CC=Cc1ccc2n(c1=O)C[C@H]1[C@H](CO)[C@@H](C(=O)OC)[C@@H]2N1CC1CCCCC1 (mixture of isomers),/,/,-3,/,2,-3
O=C1NC2C(=CC(O)C(O)C2O)c2cc3c(cc21)OCO3 (stereo not drawn),100*,16,4,85*,/,4
Cc1ccc(-c2cc(-c3ccccc3)cc(-c3ccccc3)[n+]2-c2ccccc2)cc1,23,-1,-56,-23,-3,11
CCC1CN1P(=O)(N1CCCC1)N1CC1CC (stereo not drawn),59*,-3,15,5,/,0
O=[N+]([O-])c1ccc(N2CCOCC2)c2c1no[n+]2[O-],-229,30,-24*,84*,-1,-12
N#Cc1cccc(-c2ccc([C@H]3[C@@H](CO)N4CCCCN(C(=O)Cc5ccccc5)C[C@H]34)cc2)c1,/,/,0,-9,3,27*
O=C1NC2C(O)C(O)C(O)C(O)C2c2cc3c(c(O)c21)OCO3 (stereo not drawn),119*,5,6,/,/,?
COc1cc2c(cc1OC)-c1c(OC)c(OC)cc3c1[C@H](C2)[N+](C)(C)CC3,-148,7,-25*,3,0,20
COC(=O)[C@@H]1[C@@H](CO)[C@@H]2Cn3c(ccc(-c4ccc(OC)cc4)c3=O)[C@H]1N2C(=O)c1ccccc1F,/,/,-3,/,1,-7

# Source: PubChem
